Experimental findings from publication PMC5855950 (RNA, 2018) are described below.

For test [1], the system named is DsRedCAG250 Drosophila. Nature of the test: Climbing ability assay, DsRedCAG250 Drosophila. Type of test: in vivo. Particulars: 100 µM at third instar larval stage; elav>DsRedCAG250 flies at 5, 10 and 15 dpe. A digest of the protocol: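 Flies carried elav-GAL4 and UAS-DsRedCAG250 and were reared at 25°C. Larval dosing was a 2 h feed of third instar larvae on peptide in 2% sucrose at room temperature, with climbing tested at 5, 10 and 15 dpe. Adult dosing: 5 or 10 dpe flies were starved 8 h, then fed overnight on peptide-sucrose filter paper, and tested at 10 or 15 dpe.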

Test [2] deals with GADD45A mRNA. Nature of the test: Real-time PCR: GADD45A mRNA expression in HEK293 cells. Type of test: cell-based, human. To be noted: three repeats. A digest of the protocol: (§1)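 RNA was extracted from HEK293 cells with TRIzol. One µg was reverse transcribed using random hexamer primers. GADD45A and HBB transcripts were quantified with TaqMan gene expression probes on a real-time PCR system.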

The subject of test [3] is EGFPCAG78-expressing HEK293 cells. Nature of the test: LDH assay: suppression of death of EGFPCAG78-expressing HEK293 cells. Format: cell-based, human. To be noted: scrambled control, Supplemental Fig. S1. Summed up: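 HEK293 cells were grown in DMEM with 10% FBS at 37°C and 5% CO2 and seeded at 1 × 10^5 per well. They were lipofected with pEGFPCAG78, and TAT-peptide was added immediately after at 0.1–25 µM (8 levels). LDH activity in the medium was read at 72 h and normalised to the no-peptide control. IC50 came from variable-slope nonlinear regression; at least 3 repeats.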

The subject of test [4] is HBB mRNA. Nature of the test: Real-time PCR: HBB mRNA expression in HEK293 cells. Type of test: cell-based, human. Particulars: three repeats. A digest of the protocol:
as §1

Test [5] relates to Htt-exon1Q93 Drosophila. Nature of the test: Pseudopupil assay, Htt-exon1Q93 Drosophila. Type of test: in vivo. To be noted: 100 µM at third instar larval stage, 1 dpe adults. Summed up:
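Flies were raised at 21.5°C. Third instar larvae fed 2 h at room temperature on peptide in 2% sucrose solution. Rhabdomeres per ommatidium were counted by pseudopupil assay at 1 dpe for Htt-exon1Q93 flies and 12 dpe for flMJDQ84 flies. Experiments were repeated at least three times (n = 10 fly heads), as mean ± SEM, one-way ANOVA with Tukey test.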

As for “YGRKKRRQRRRGGEDIKSRVEAASILYFIKKK [TAT-BIND-S]”, the “climbing defects, larval treatment” value in test [1] is “had no effect”. Also, the “GADD45A mRNA expression” value in test [2] is listed as “no significant change”. The “effect on cell death” value in test [3] is on record as “did not suppress or elicit cell death”. For the same sequence, the “HBB mRNA expression” value in test [4] is listed as “no significant change”. For the same sequence, the “retinal degeneration, Htt-exon1Q93” value in test [5] is on record as “but not TAT-BIND-S”.
